Values joined by “and” are separate entries in the source; they are usually repeats but may differ in a detail not shown here. Equal entries are not always repeated.
Key:
P388 [1] = test: Antitumor activity in P-388 lymphocytic leukemia system at 25 mg/kg dose levels per injection.; assay type: functional, Mus musculus
Outline: (§1)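 P-388 leukemia in animals, Q01D×09 schedule: dose given daily for 9 days, in mg/kg per injection. Read-outs are survivors on day 4 (live/total animals), body-weight difference test minus control (g), and % T/C (median lifetime of treated ÷ median lifetime of controls × 100). Some compounds were tested in independent runs at different times.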

P388 [2] = test: Antitumor activity in P-388 lymphocytic leukemia system and the difference in body weight calculated at 100 mg/kg dose levels per injection.; assay type: functional, Mus musculus
P388 [3] = test: (§2) Antitumor activity in P-388 lymphocytic leukemia system at 100 mg/kg dose levels per injection.; assay type: functional, Mus musculus; outline: as §1
P388 [4] = test: Antitumor activity in P-388 lymphocytic leukemia system and the difference in body weight was calculated at 50 mg/kg dose levels per injection.; assay type: functional, Mus musculus
P388 [5] = test: as §2; assay type: functional, Mus musculus; remark: listed apart in the source
Outline: (§3)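 P-388 leukemia in vivo, dosed Q01D×09 (one injection daily for 9 days, mg/kg per injection). Activity is %T/C, the median lifetime of treated animals divided by that of controls, ×100. Live animals on day 4 were counted against the total (survivors day 4). Repeat tests were done independently at different times.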

P388 [6] = test: Antitumor activity in P-388 lymphocytic leukemia system and the difference in body weight was calculated at 25 mg/kg dose levels per injection.; assay type: functional, Mus musculus
P388 [7] = test: Antitumor activity in P-388 lymphocytic leukemia system at 25 mg/kg dose levels per injection; assay type: functional, Mus musculus; outline: as §3
P388 [8] = test: Compound was tested for antitumor activity in P-388 lymphocytic leukemia system. at 200 mg/kg dose levels per injection; Toxic; assay type: functional, organism-based; parameters: dose 200 mg/kg; conditions: Mus musculus; outline: as §3
P388 [9] = test: Antitumor activity in P-388 lymphocytic leukemia system and the difference in body weight was calculated at 200 mg/kg dose levels per injection.; assay type: functional, Mus musculus
[10] = Solubility was determined; assay type: physicochemical
P388 [11] = test: Compound was tested for antitumor activity in P-388 lymphocytic leukemia system at 200 mg/kg dose levels per injection; 5/6; assay type: functional, Mus musculus; outline: as §1
P388 [12] = test: (§4) Antitumor activity in P-388 lymphocytic leukemia system at 50 mg/kg dose levels per injection.; assay type: functional, Mus musculus; outline: as §3
P388 [13] = test: Compound was tested for antitumor activity in P-388 lymphocytic leukemia system at 50 mg/kg dose levels per injection;6/6; assay type: functional, Mus musculus; outline: as §1
P388 [14] = test: Compound was tested for antitumor activity in P-388 lymphocytic leukemia system at 200 mg/kg dose levels per injection; 2/6; assay type: functional, Mus musculus; outline: as §1
P388 [15] = test: Compound was tested for antitumor activity in P-388 lymphocytic leukemia system at 100 mg/kg dose levels per injection; 5/6; assay type: functional, Mus musculus; outline: as §1
P388 [16] = test: Compound was tested for antitumor activity in P-388 lymphocytic leukemia system at 200 mg/kg dose levels per injection.; assay type: functional, organism-based; parameters: dose 200 mg/kg; conditions: Mus musculus; outline: as §3
P388 [17] = test: as §4; assay type: functional, Mus musculus; outline: as §1; remark: listed apart in the source
P388 [18] = test: Compound was tested for antitumor activity in P-388 lymphocytic leukemia system at 100 mg/kg dose levels per injection; Toxic; assay type: functional, organism-based; parameters: dose 100 mg/kg; conditions: Mus musculus; outline: as §3
P388 [19] = test: Compound was tested for antitumor activity in P-388 lymphocytic leukemia system at 200 mg/kg dose levels per injection; 4/6; assay type: functional, Mus musculus; outline: as §1
P388 [20] = test: Compound was tested for antitumor activity in P-388 lymphocytic leukemia system at 50 mg/kg dose levels per injection; 6/6; assay type: functional, Mus musculus; outline: as §1
[21] = Solubility was determined; INS= less than 0.1; assay type: physicochemical
P388 [22] = test: Compound was tested for antitumor activity in P-388 lymphocytic leukemia system at 200 mg/kg dose levels per injection; 3/6; assay type: functional, Mus musculus; outline: as §1
P388 [23] = test: Compound was tested for antitumor activity in P-388 lymphocytic leukemia system and the difference in body weight was calculated at 400 mg/kg dose levels per injection; assay type: functional, Mus musculus
P388 [24] = test: Compound was tested for antitumor activity in P-388 lymphocytic leukemia system at 25 mg/kg dose levels per injection; assay type: functional, Mus musculus; outline: as §3
P388 [25] = test: Compound was tested for antitumor activity in P-388 lymphocytic leukemia system at 400 mg/kg dose levels per injection; 5/5; assay type: functional, Mus musculus; outline: as §1
P388 [26] = test: Compound was tested for antitumor activity in P-388 lymphocytic leukemia system 25 mg/kg dose levels per injection; assay type: functional, Mus musculus; outline: as §3
P388 [27] = test: (§5) Antitumor activity in P-388 lymphocytic leukemia system at 200 mg/kg dose levels per injection.; assay type: functional, Mus musculus; outline: as §1
P388 [28] = test: as §5; assay type: functional, Mus musculus; conditions: 200 mg/kg; outline: as §3
P388 [29] = test: Compound was tested for antitumor activity in P-388 lymphocytic leukemia system at 100 mg/kg dose levels per injection; 5/5; assay type: functional, Mus musculus; outline: as §1
P388 [30] = test: Compound was tested for antitumor activity in P-388 lymphocytic leukemia system at 200 mg/kg dose levels per injection; 5/5; assay type: functional, Mus musculus; outline: as §1
P388 [31] = test: Compound was tested for antitumor activity in P-388 lymphocytic leukemia system at 50 mg/kg dose levels per injection; 5/5; assay type: functional, Mus musculus; outline: as §1
P388 [32] = test: Compound was tested for antitumor activity in P-388 lymphocytic leukemia system. at 400 mg/kg dose levels per injection; assay type: functional, Mus musculus; outline: as §3

Question: Which “Survivors at day 4” value (P388 [1]) does the source give for O=C1C2C3CCC(C2C(=O)N1CO)C1C2C(=O)N(CO)C(=O)C2C31 (stereo not drawn) here?
Answer: 6

Question: What about the Weight difference (P388 [2]) of the same compound?
Answer: -3.3 g

Question: What about the “Survivors at day 4” value (P388 [3]) of the same compound?
Answer: 6

Question: What about the Weight difference (P388 [4]) of the same compound?
Answer: -1.8 g

Question: What about the T/C (P388 [5]) of the same compound?
Answer: 205%

Question: What about the Weight difference (P388 [6]) of the same compound?
Answer: 0.1 g

Question: And the T/C (P388 [7])?
Answer: 102%

Question: What about the T/C (P388 [8]) of the same compound?
Answer: Toxic

Question: And the Weight difference (P388 [9])?
Answer: -4.7 g

Question: What about the Solubility [10] of the same compound?
Answer: 1%

Question: And the “Survivors at day 4” value (P388 [11])?
Answer: 5

Question: What about the T/C (P388 [12]) of the same compound?
Answer: 145%

Question: What about the “Survivors at day 4” value (P388 [13]) of the same compound?
Answer: 6

Question: Which results are given for O=C(O)CCC(=O)OCN1C(=O)C2C3C=CC(C2C1=O)C1C2C(=O)N(COC(=O)CCC(=O)O)C(=O)C2C31 (stereo not drawn)?
Answer: Survivors at day 4 (P388 [1]): 6; Survivors at day 4 (P388 [14]): 2; Survivors at day 4 (P388 [15]): 5; T/C (P388 [16]): Toxic; Weight difference (P388 [2]; 100 mg/kg): -4.4 g and -3.1 g; Survivors at day 4 (P388 [3]): 6; T/C (P388 [5]): 165%; Survivors at day 4 (P388 [17]): 6; T/C (P388 [7]; 25 mg/kg): 103% and 107%; Weight difference (P388 [9]; 200 mg/kg): -6.7 g and -6.9 g; T/C (P388 [18]): Toxic; T/C (P388 [12]; 50 mg/kg): 115% and 116%; Survivors at day 4 (P388 [19]): 4

Question: For O=C1C2C3C=CC(C2C(=O)N1CN1CCOCC1)C1C2C(=O)N(CN4CCOCC4)C(=O)C2C31 (stereo not drawn), which “Survivors at day 4” value (P388 [1]) is on record?
Answer: 6

Question: What about the T/C (P388 [16]) of the same compound?
Answer: Toxic

Question: What about the Weight difference (P388 [2]; 100 mg/kg) of the same compound?
Answer: -4.8 g and -3.9 g

Question: What about the “Survivors at day 4” value (P388 [3]) of the same compound?
Answer: 6

Question: What about the “Survivors at day 4” value (P388 [20]) of the same compound?
Answer: 6

Question: What about the Weight difference (P388 [4]; 50 mg/kg) of the same compound?
Answer: -1.7 g and -1.5 g

Question: And the Solubility [21]?
Answer: Insoluble

Question: And the T/C (P388 [5]; 100 mg/kg)?
Answer: 120% and 174%

Question: What about the “Survivors at day 4” value (P388 [22]) of the same compound?
Answer: 3

Question: And the “Survivors at day 4” value (P388 [17])?
Answer: 6

Question: What about the Weight difference (P388 [6]; 25 mg/kg) of the same compound?
Answer: -1 g and -0.9 g

Question: What about the T/C (P388 [7]; 25 mg/kg) of the same compound?
Answer: 120% and 125%

Question: What about the Weight difference (P388 [9]; 200 mg/kg) of the same compound?
Answer: -6.2 g and -5.9 g

Question: And the T/C (P388 [12]; 50 mg/kg)?
Answer: 148% and 141%

Question: What about the “Survivors at day 4” value (P388 [19]) of the same compound?
Answer: 4

Question: Which “Survivors at day 4” value (P388 [1]) does the source give for CC(=O)OCN1C(=O)C2C3C=CC(C2C1=O)C1C2C(=O)N(COC(C)=O)C(=O)C2C31 (stereo not drawn) here?
Answer: 6

Question: What about the Weight difference (P388 [23]) of the same compound?
Answer: -2.2 g

Question: And the T/C (P388 [24])?
Answer: 117%

Question: And the “Survivors at day 4” value (P388 [25])?
Answer: 5

Question: And the Weight difference (P388 [26])?
Answer: -0.1 g

Question: What about the “Survivors at day 4” value (P388 [27]) of the same compound?
Answer: 6

Question: What about the “Survivors at day 4” value (P388 [3]) of the same compound?
Answer: 6

Question: What about the T/C (P388 [28]) of the same compound?
Answer: 180% and 133%

Question: And the Weight difference (P388 [4]; 50 mg/kg)?
Answer: -0.4 g and -0.7 g

Question: And the Solubility [21]?
Answer: Insoluble

Question: What about the T/C (P388 [5]; 100 mg/kg) of the same compound?
Answer: 118% and 155%

Question: What about the “Survivors at day 4” value (P388 [29]) of the same compound?
Answer: 5

Question: And the “Survivors at day 4” value (P388 [17])?
Answer: 6

Question: What about the “Survivors at day 4” value (P388 [30]) of the same compound?
Answer: 5

Question: What about the T/C (P388 [12]; 50 mg/kg) of the same compound?
Answer: 140% and 115%

Question: And the “Survivors at day 4” value (P388 [31])?
Answer: 5

Question: What about the T/C (P388 [32]) of the same compound?
Answer: 208%
